Reference: ChEMBL document CHEMBL1134010, “Syntheses and antifungal activities of novel 3-amido bearing pseudomycin analogues” (Bioorg Med Chem Lett, 2001)
≈ marks a conversion by molar mass, not a printed value. Positions of bridges follow the written chain, without caps; N, C: chain ends. Non-standard residues stand in square brackets, D forms with d. Residues, ends and D or L forms follow the SMILES beside them. Groups on a side chain read outwards from the residue. *: point of attachment. Tetradecanoyl(3R-OH) = CCCCCCCCCCC[C@@H](O)CC(=O)*; Asp(3S-OH) = N[C@H](C(=O)O)[C@H](O)C(=O)O; Thr(4-Cl) = N[C@H](C(=O)O)[C@H](O)CCl; aThr = C[C@H](O)[C@H](N)C(=O)O; dDab = NCC[C@@H](N)C(=O)O; Dab = NCC[C@H](N)C(=O)O; Dhb = C/C=C(\N)C(=O)O; X1 = CCN(CC)CCN*

Columns and labels:
Aspergillus fumigatus = experiment: In vitro minimum inhibitory concentration (MIC) against Aspergillus fumigatus.; format: functional
Method in brief: (§1)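 Tested against Candida albicans, Cryptococcus neoformans and Aspergillus fumigatus, with PSB as positive control. MIC is taken as the lowest drug concentration giving 90–100% inhibition of visible growth relative to drug-free controls.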

Candida albicans [1] = experiment: In vitro minimum inhibitory concentration (MIC) against Candida albicans.; format: functional; method in brief: as §1
Cryptococcus neoformans = experiment: In vitro minimum inhibitory concentration (MIC) against Cryptococcus neoformans.; format: functional; method in brief: as §1
Candida albicans [2] = experiment: In vivo efficacy against murine Candidiasis dosed four times by intraperitoneal administration post-infection using Reed and Muench method.; format: functional; details: ip
Method in brief: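 Systemic candidiasis in mice, with PSB and amphotericin B as positive controls. Analogues were given at 20, 10 and 5 mg/kg, four doses at 0, 4, 24 and 48 post-infection. ED50 is the dose giving 50% survival relative to untreated infected animals, calculated by the Reed and Muench method.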

Mus musculus [3] = experiment: Toxicity at a dose of 100 mg/kg in mice; Death; details: in vivo
Mus musculus [4] = experiment: Toxicity at a dose of 125 mg/kg in mice; Death; details: in vivo

Structure (SMILES) | MIC (Aspergillus fumigatus) [µg/mL] | MIC (Candida albicans [1]) [µg/mL] | MIC (Cryptococcus neoformans) [µg/mL] | ED50 (Candida albicans [2]) [mg/kg] | Toxicity (Mus musculus [3]) | Toxicity (Mus musculus [4])
C/C=C1\NC(=O)[C@H]([C@H](C)O)NC(=O)[C@H](CCN)NC(=O)[C@H](CCCCN)NC(=O)[C@H](CC(=O)NCCCC)NC(=O)[C@@H](CCN)NC(=O)[C@@H](NC(=O)C[C@H](O)CCCCCCCCCCC)COC(=O)[C@H]([C@H](O)CCl)NC(=O)[C@H]([C@H](O)C(=O)O)NC1=O | 20 (≈ 15.8 µM) | 5 (≈ 3.96 µM) | < 0.01 | 5.9 | – | –
C/C=C1\NC(=O)[C@H]([C@H](C)O)NC(=O)[C@H](CCN)NC(=O)[C@H](CCCCN)NC(=O)[C@H](CC(=O)NCCC)NC(=O)[C@@H](CCN)NC(=O)[C@@H](NC(=O)C[C@H](O)CCCCCCCCCCC)COC(=O)[C@H]([C@H](O)CCl)NC(=O)[C@H]([C@H](O)C(=O)O)NC1=O | > 20 | 1.25 (≈ 1 µM) | 0.078 (≈ 0.0625 µM) | 6 | Death | Death
C/C=C1\NC(=O)[C@H]([C@H](C)O)NC(=O)[C@H](CCN)NC(=O)[C@H](CCCCN)NC(=O)[C@H](CC(=O)NCCN(CC)CC)NC(=O)[C@@H](CCN)NC(=O)[C@@H](NC(=O)C[C@H](O)CCCCCCCCCCC)COC(=O)[C@H]([C@H](O)CCl)NC(=O)[C@H]([C@H](O)C(=O)O)NC1=O ({Tetradecanoyl(3R-OH)}-S[dDab]D(X1)K[Dab][aThr][Dhb][Asp(3S-OH)][Thr(4-Cl)]; ester 1-C) | 10 (≈ 7.66 µM) | 10 (≈ 7.66 µM) | < 0.01 | 4.9 | – | –
C/C=C1\NC(=O)[C@H]([C@H](C)O)NC(=O)[C@H](CCN)NC(=O)[C@H](CCCCN)NC(=O)[C@H](CC(=O)NCCC(C)C)NC(=O)[C@@H](CCN)NC(=O)[C@@H](NC(=O)C[C@H](O)CCCCCCCCCCC)COC(=O)[C@H]([C@H](O)CCl)NC(=O)[C@H]([C@H](O)C(=O)O)NC1=O | > 20 | 0.312 (≈ 0.244 µM) | < 0.01 | 10.9 | – | –
C/C=C1\NC(=O)[C@H]([C@@H](C)O)NC(=O)[C@H](CCN)NC(=O)[C@H](CCCCN)NC(=O)[C@H](CC(=O)N[C@@H](Cc2c[nH]cn2)C(=O)OC)NC(=O)[C@@H](CCN)NC(=O)[C@@H](NC(=O)C[C@H](O)CCCCCCCCCCC)COC(=O)[C@H]([C@H](O)CCl)NC(=O)[C@H]([C@H](O)C(=O)O)NC1=O | 20 (≈ 14.7 µM) | 0.312 (≈ 0.23 µM) | < 0.01 | < 5 | – | –
C/C=C1\NC(=O)[C@H]([C@H](C)O)NC(=O)[C@H](CCN)NC(=O)[C@H](CCCCN)NC(=O)[C@H](CC(=O)NCCCCCCCC)NC(=O)[C@@H](CCN)NC(=O)[C@@H](NC(=O)C[C@H](O)CCCCCCCCCCC)COC(=O)[C@H]([C@H](O)CCl)NC(=O)[C@H]([C@H](O)C(=O)O)NC1=O | > 20 | 20 (≈ 15.2 µM) | 0.625 (≈ 0.474 µM) | > 20 | – | –
C/C=C1\NC(=O)[C@H]([C@H](C)O)NC(=O)[C@H](CCN)NC(=O)[C@H](CCCCN)NC(=O)[C@H](CC(=O)NC)NC(=O)[C@@H](CCN)NC(=O)[C@@H](NC(=O)C[C@H](O)CCCCCCCCCCC)COC(=O)[C@H]([C@H](O)CCl)NC(=O)[C@H]([C@H](O)C(=O)O)NC1=O | > 20 | 5 (≈ 4.1 µM) | 0.312 (≈ 0.256 µM) | 7.4 | – | –
C/C=C1\NC(=O)[C@H]([C@H](C)O)NC(=O)[C@H](CCN)NC(=O)[C@H](CCCCN)NC(=O)[C@H](CC(=O)NCCCCCCN(C)C)NC(=O)[C@@H](CCN)NC(=O)[C@@H](NC(=O)C[C@H](O)CCCCCCCCCCC)COC(=O)[C@H]([C@H](O)CCl)NC(=O)[C@H]([C@H](O)C(=O)O)NC1=O | 20 (≈ 15 µM) | 5 (≈ 3.75 µM) | < 0.01 | < 5 | – | –
C/C=C1\NC(=O)[C@H]([C@H](C)O)NC(=O)[C@H](CCN)NC(=O)[C@H](CCCCN)NC(=O)[C@H](CC(=O)NCC(=O)OC)NC(=O)[C@@H](CCN)NC(=O)[C@@H](NC(=O)C[C@H](O)CCCCCCCCCCC)COC(=O)[C@H]([C@H](O)CCl)NC(=O)[C@H]([C@H](O)C(=O)O)NC1=O ({Tetradecanoyl(3R-OH)}-S[dDab]D([Gly-OMe])K[Dab][aThr][Dhb][Asp(3S-OH)][Thr(4-Cl)]; ester 1-C) | 20 (≈ 15.6 µM) | 1 (≈ 0.782 µM) | 0.01 (≈ 0.00782 µM) | < 5 | – | –
C/C=C1\NC(=O)[C@H]([C@H](C)O)NC(=O)[C@H](CCN)NC(=O)[C@H](CCCCN)NC(=O)[C@H](CC(=O)NCC)NC(=O)[C@@H](CCN)NC(=O)[C@@H](NC(=O)C[C@H](O)CCCCCCCCCCC)COC(=O)[C@H]([C@H](O)CCl)NC(=O)[C@H]([C@H](O)C(=O)O)NC1=O | 20 (≈ 16.2 µM) | 0.625 (≈ 0.506 µM) | 0.156 (≈ 0.126 µM) | – | – | –
C/C=C1\NC(=O)[C@H]([C@H](C)O)NC(=O)[C@H](CCN)NC(=O)[C@H](CCCCN)NC(=O)[C@H](CC(=O)NCCCN(C)C)NC(=O)[C@@H](CCN)NC(=O)[C@@H](NC(=O)C[C@H](O)CCCCCCCCCCC)COC(=O)[C@H]([C@H](O)CCl)NC(=O)[C@H]([C@H](O)C(=O)O)NC1=O | 10 (≈ 7.74 µM) | 10 (≈ 7.74 µM) | < 0.01 | < 5 | – | –
C/C=C1\NC(=O)[C@H]([C@H](C)O)NC(=O)[C@H](CCN)NC(=O)[C@H](CCCCN)NC(=O)[C@H](CC(=O)NCCCCCCCN(C)C)NC(=O)[C@@H](CCN)NC(=O)[C@@H](NC(=O)C[C@H](O)CCCCCCCCCCC)COC(=O)[C@H]([C@H](O)CCl)NC(=O)[C@H]([C@H](O)C(=O)O)NC1=O | > 20 | 10 (≈ 7.42 µM) | < 0.01 | < 4 | – | –
C/C=C1\NC(=O)[C@H]([C@H](C)O)NC(=O)[C@H](CCN)NC(=O)[C@H](CCCCN)NC(=O)[C@H](CC(=O)NCCCCCC)NC(=O)[C@@H](CCN)NC(=O)[C@@H](NC(=O)C[C@H](O)CCCCCCCCCCC)COC(=O)[C@H]([C@H](O)CCl)NC(=O)[C@H]([C@H](O)C(=O)O)NC1=O | > 20 | 5 (≈ 3.87 µM) | 0.156 (≈ 0.121 µM) | > 12 | – | –
C/C=C1\NC(=O)[C@H]([C@@H](C)O)NC(=O)[C@H](CCN)NC(=O)[C@H](CCCCN)NC(=O)[C@H](CC(=O)N[C@@H](CCCN=C(N)N)C(=O)OC)NC(=O)[C@@H](CCN)NC(=O)[C@@H](NC(=O)C[C@H](O)CCCCCCCCCCC)COC(=O)[C@H]([C@H](O)CCl)NC(=O)[C@H]([C@H](O)C(=O)O)NC1=O | > 20 | 5 (≈ 3.63 µM) | 0.01 (≈ 0.00726 µM) | < 5 | – | –
C/C=C1\NC(=O)[C@H]([C@@H](C)O)NC(=O)[C@H](CCN)NC(=O)[C@H](CCCCN)NC(=O)[C@H](CC(=O)N[C@@H](Cc2ccccc2)C(=O)OC)NC(=O)[C@@H](CCN)NC(=O)[C@@H](NC(=O)C[C@H](O)CCCCCCCCCCC)COC(=O)[C@H]([C@H](O)CCl)NC(=O)[C@H]([C@H](O)C(=O)O)NC1=O | > 20 | 1.25 (≈ 0.913 µM) | 1.25 (≈ 0.913 µM) | > 15 | – | –
C/C=C1\NC(=O)[C@H]([C@H](C)O)NC(=O)[C@H](CCN)NC(=O)[C@H](CCCCN)NC(=O)[C@H](CC(=O)N(C)CCN(C)C)NC(=O)[C@@H](CCN)NC(=O)[C@@H](NC(=O)C[C@H](O)CCCCCCCCCCC)COC(=O)[C@H]([C@H](O)CCl)NC(=O)[C@H]([C@H](O)C(=O)O)NC1=O | 20 (≈ 15.5 µM) | 5 (≈ 3.87 µM) | < 0.01 | 4 | – | –
C/C=C1\NC(=O)[C@H]([C@H](C)O)NC(=O)[C@H](CCN)NC(=O)[C@H](CCCCN)NC(=O)[C@H](CC(=O)N(C)C)NC(=O)[C@@H](CCN)NC(=O)[C@@H](NC(=O)C[C@H](O)CCCCCCCCCCC)COC(=O)[C@H]([C@H](O)CCl)NC(=O)[C@H]([C@H](O)C(=O)O)NC1=O | 10 (≈ 8.1 µM) | 10 (≈ 8.1 µM) | < 0.01 | < 4.5 | – | –
C/C=C1\NC(=O)[C@H]([C@H](C)O)NC(=O)[C@H](CCN)NC(=O)[C@H](CCCCN)NC(=O)[C@H](CC(=O)NCCCCN(C)C)NC(=O)[C@@H](CCN)NC(=O)[C@@H](NC(=O)C[C@H](O)CCCCCCCCCCC)COC(=O)[C@H]([C@H](O)CCl)NC(=O)[C@H]([C@H](O)C(=O)O)NC1=O | 5 (≈ 3.83 µM) | 20 (≈ 15.3 µM) | < 0.01 | < 5 | – | –
C/C=C1\NC(=O)[C@H]([C@H](C)O)NC(=O)[C@H](CCN)NC(=O)[C@H](CCCCN)NC(=O)[C@H](CC(=O)NCCCCCCCCC)NC(=O)[C@@H](CCN)NC(=O)[C@@H](NC(=O)C[C@H](O)CCCCCCCCCCC)COC(=O)[C@H]([C@H](O)CCl)NC(=O)[C@H]([C@H](O)C(=O)O)NC1=O | > 20 | 20 (≈ 15 µM) | 5 (≈ 3.75 µM) | > 20 | – | –
C/C=C1\NC(=O)[C@H]([C@H](C)O)NC(=O)[C@H](CCN)NC(=O)[C@H](CCCCN)NC(=O)[C@H](CC(=O)NCCCCCCCCCC)NC(=O)[C@@H](CCN)NC(=O)[C@@H](NC(=O)C[C@H](O)CCCCCCCCCCC)COC(=O)[C@H]([C@H](O)CCl)NC(=O)[C@H]([C@H](O)C(=O)O)NC1=O | > 20 | > 20 | 1.25 (≈ 0.928 µM) | > 20 | – | –
C/C=C1\NC(=O)[C@H]([C@H](C)O)NC(=O)[C@H](CCN)NC(=O)[C@H](CCCCN)NC(=O)[C@H](CC(=O)NCCCCC)NC(=O)[C@@H](CCN)NC(=O)[C@@H](NC(=O)C[C@H](O)CCCCCCCCCCC)COC(=O)[C@H]([C@H](O)CCl)NC(=O)[C@H]([C@H](O)C(=O)O)NC1=O | > 20 | 0.312 (≈ 0.244 µM) | < 0.01 | 8.5 | – | –
